This passage reports MFC, MIC and Activity results from ChEMBL document CHEMBL1156731, “Antifungal activity of synthetic di(hetero)arylamines based on the benzo[b]thiophene moiety” (2008).

One may read the MFC as the lowest tested concentration that kills the fungus rather than only halting it. A lower MFC goes with greater fungicidal potency. One may read the MIC as the lowest concentration found to suppress growth. Lower therefore signals greater potency.

One assay deals with Aspergillus flavus. The assay is described as follows: Antifungal activity against Aspergillus flavus F44 after 3 days by broth macrodilution method. The format is functional. Conditions: 72 h. The method, boiled down: (§1)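 Aspergillus inoculum from 3-day SDA subcultures at 30 °C; conidial suspension in 0.85% saline, diluted in RPMI 1640 (L-glutamine, no bicarbonate, 0.165 M MOPS, pH 7.0) to 1-2 × 10^4 CFU/mL. Twofold dilutions 200-0.8 µg/mL from DMSO stock (final DMSO ≤2%); macrodilution per CLSI M38-A, 30 °C, 3 days. MIC = lowest concentration giving 80% turbidity reduction vs drug-free control; MFC by subculture on SDA. Three independent experiments in duplicate.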

The subject of assay [1] is Aspergillus fumigatus. The assay is described as follows: Antifungal activity against Aspergillus fumigatus ATCC 46645 after 3 days by broth macrodilution method. The format is functional. Conditions: ATCC 46645, 72 h. The method, boiled down:
as §1

Another assay concerns Aspergillus niger. The assay is described as follows: Antifungal activity against Aspergillus niger ATCC 16404 after 3 days by broth macrodilution method. The assay is classed as functional. Conditions: ATCC 16404, 72 h. A digest of the protocol: as §1
Assay [2] has as its system Candida albicans. The assay is described as follows: Antifungal activity against Candida albicans ATCC 10231 assessed as red fluorescence stained with FUN1 by flow cytometry. The assay is classed as functional. The method, boiled down: (§2)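 Overnight SDA cells suspended in RPMI 1640 at (2.0 ± 0.2) × 10^6 CFU/mL. Twofold dilutions 256 to one µg/mL applied at 35 °C, humid, no agitation, 2, 4 and 24 h. Washed; FUN-1 0.5 µM in PBS/2% glucose (20 min, 35 °C, FL2) or PI 1 µg/mL with 0.125% deoxycholate (~10 min, room temperature, FL3). ≥7500 events; marker included ≤5% of drug-free control cells.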

The test system of assay [3] is Aspergillus fumigatus. The assay is described as follows: Antifungal activity against Aspergillus fumigatus ATCC 46645 assessed as red fluorescence stained with FUN1 by flow cytometry. The assay is classed as functional, organism-based. The method, boiled down:
(§3)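 Conidia from 4–7-day SDA cultures suspended in water with 0.01% Tween 80 at (2.0 ± 0.2) × 10^6 CFU/mL. Exposed to twofold dilutions 256 to one µg/mL at 35 °C, water bath with agitation, 3, 4 and 24 h. FUN-1 0.5 µM (20 min, 35 °C, FL2) or PI 1 µg/mL (1 h, 35 °C, FL3); ≥7500 events; positive-cell marker set at ≤5% of drug-free controls.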
Background: In flow cytometry, cells or beads pass a laser one at a time.

In assay [4] the test system is Candida albicans. The assay is described as follows: Antifungal activity against Candida albicans ATCC 10231 assessed as red fluorescence stained with PI by flow cytometry. The format is functional. A digest of the protocol:
as §2

In assay [5] the test system is Aspergillus fumigatus. The assay is described as follows: Antifungal activity against Aspergillus fumigatus ATCC 46645 assessed as red fluorescence stained with PI by flow cytometry. The format is functional. A digest of the protocol: as §3
The test system of another assay is Pichia kudriavzevii. The assay is described as follows: Antifungal activity against Candida krusei ATCC 6258 after 48 hrs by broth macrodilution method. The format is functional. The note with it: ATCC 6258, 48 h. The method, boiled down:
(§4)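 Yeasts grown 1 day on SDA at 37 °C, subcultured, suspended in saline and diluted in MOPS-buffered RPMI 1640 (pH 7.0) to 1-2 × 10^3 CFU/mL. Broth macrodilution per CLSI M27-A2, twofold dilutions 200-0.8 µg/mL (DMSO ≤2% final), aerobic, 37 °C, 48 h. MIC = 80% turbidity reduction vs drug-free control; MFC from SDA subculture at 37 °C. Three independent experiments in duplicate.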

Another assay relates to Candida tropicalis. The assay is described as follows: Antifungal activity against Candida tropicalis ATCC 13803 after 48 hrs by broth macrodilution method. The format is functional. The note with it: ATCC 13803, 48 h. A digest of the protocol:
as §4

The subject of assay [6] is Candida albicans. The assay is described as follows: Antifungal activity against Candida albicans D5 after 48 hrs by broth macrodilution method. The format is functional. A digest of the protocol: as §4
The next assay deals with Nakaseomyces glabratus. The assay is described as follows: Antifungal activity against Candida glabrata D10R after 48 hrs by broth macrodilution method. The assay is classed as functional. A digest of the protocol:
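Broth macrodilution per CLSI M27-A2 (minor modifications). Inoculum 1-2 × 10^3 CFU/mL in RPMI 1640 with L-glutamine, MOPS-buffered 0.165 M, pH 7.0. Twofold dilutions 200-0.8 µg/mL from DMSO stock (final DMSO ≤2%). Aerobic, 37 °C, 48 h. MIC = lowest concentration giving 80% turbidity reduction versus drug-free control. Three independent experiments in duplicate.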

A further assay has as its system Epidermophyton floccosum. The assay is described as follows: Antifungal activity against Epidermophyton floccosum FF9 after 5 days by broth macrodilution method. The note with it: 120 h. The format is functional. A digest of the protocol:
(§5)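 Dermatophytes grown 5 days on SDA at 30 °C, subcultured. Conidial suspensions in saline were adjusted in MOPS-buffered RPMI 1640 (pH 7.0) to 1-2 × 10^4 CFU/mL. Macrodilution adapted from CLSI M38-A with 200-0.8 µg/mL twofold dilutions (DMSO ≤2%), incubated at 30 °C for 5 days. MIC at 80% turbidity reduction vs control; MFC by SDA subculture at 30 °C. Triplicate experiments in duplicate.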

The subject of a further assay is Trichophyton rubrum. The assay is described as follows: Antifungal activity against Trichophyton rubrum FF5 after 5 days by broth macrodilution method. Conditions: 120 h. The assay is classed as functional. A digest of the protocol: as §5
For assay [7], the system named is Trichophyton mentagrophytes. The assay is described as follows: Antifungal activity against Trichophyton mentagrophytes FF7 after 5 days by broth macrodilution method. The note with it: 120 h. The format is functional. A digest of the protocol: as §5
For the next assay, the system named is Microsporum canis. The assay is described as follows: Antifungal activity against Microsporum canis FF1 after 5 days by broth macrodilution method. Conditions: 120 h. The format is functional. The method, boiled down:
as §5

For a further assay, the system named is Nannizzia gypsea. The assay is described as follows: Antifungal activity against Microsporum gypseum FF3 after 5 days by broth macrodilution method. The format is functional. Conditions: 120 h. The method, boiled down:
as §5

The subject of assay [8] is Candida albicans. The assay is described as follows: Inhibition of germ tube formation in Candida albicans ATCC 10231 after 3 hrs by hemocytometer. The format is functional, organism-based. The method, boiled down: (§6)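 Overnight SDA cultures (37 °C) were suspended in NYP medium (N-acetylglucosamine 10^-3 mol/L, YNB 3.35 g/L, proline 10^-3 mol/L, NaCl 4.5 g/L, pH 6.7) at (1.0 ± 0.2) × 10^6 CFU/mL. Compound added at 1/2, 1/4 and 1/8 MIC (1% DMSO final), 3 h at 37 °C. 100 cells counted by hemocytometer; germ tube at least blastospore diameter, pseudohyphae excluded. Mean ± SD, three experiments.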

The test system of assay [9] is Candida albicans. The assay is described as follows: Inhibition of germ tube formation in Candida albicans D5 after 3 hrs by hemocytometer. The assay is classed as functional, organism-based. A digest of the protocol: as §6
The test system of assay [10] is Candida albicans. The assay is described as follows: Inhibition of germ tube formation in Candida albicans M1 after 3 hrs by hemocytometer. The format is functional, organism-based. The method, boiled down:
as §6

The test system of assay [11] is Candida albicans. The assay is described as follows: Antifungal activity against Candida albicans ATCC 10231 after 48 hrs by broth macrodilution method. The format is functional. The note with it: ATCC 10231, 48 h. A digest of the protocol:
as §4

Structures are written as SMILES. Converted amounts (≈) assume the structure as drawn. The source made the active and inactive calls. No cut-off for these calls is given here. Where only a bound is given, the exact number is not on record here.

For `C[C@@H]1[C@H](O)[C@@H](C)/C=C/C=C/C=C/C=C/C=C/C=C/C=C/[C@H](O[C@@H]2O[C@H](C)[C@@H](O)[C@H](N)[C@@H]2O)C[C@@H]2O[C@](O)(C[C@@H](O)C[C@@H](O)[C@H](O)CC[C@@H](O)C[C@@H](O)CC(=O)O[C@H]1C)C[C@H](O)[C@H]2C(=O)O` [AMPHOTERICIN B], the MFC against Aspergillus flavus was determined as 8 µg/mL (≈ 8.66 µM); against Aspergillus fumigatus [1], 4 µg/mL (≈ 4.33 µM); with Aspergillus niger it was 4 µg/mL (≈ 4.33 µM). The minimal inhibitory concentration (MIC) was found to be 2 µg/mL (≈ 2.16 µM) in the assay on Aspergillus flavus, 2 µg/mL (≈ 2.16 µM) with Aspergillus fumigatus [1] and 1 µg/mL (≈ 1.08 µM) against Aspergillus niger. The Activity worked out at 60% in the assay on Candida albicans [2], 40% with Candida albicans [4] and 40% in the assay with Aspergillus fumigatus [5]. Besides, in the assay on Aspergillus fumigatus [3], the result was Active.

On to `c1cncc(Nc2csc3ccccc23)c1`, for which the minimal fungicidal concentration (MFC) against Pichia kudriavzevii is > 100 µg/mL; in the assay with Candida tropicalis, > 100 µg/mL; in the assay on Candida albicans [6] it was > 50 µg/mL; against Nakaseomyces glabratus it was > 50 µg/mL; in the assay with Epidermophyton floccosum, > 12.5 µg/mL; in the assay with Trichophyton rubrum, 12.5 µg/mL (≈ 55.2 µM). Further, the minimal fungicidal concentration (MFC) in assay [7] was > 12.5 µg/mL; with Microsporum canis, > 12.5 µg/mL; against Nannizzia gypsea, > 12.5 µg/mL; against Aspergillus flavus, 100 µg/mL (≈ 442 µM); with Aspergillus fumigatus [1], > 50 µg/mL; against Aspergillus niger it was > 100 µg/mL. In the assay with Candida albicans [11], this compound yielded a minimum fungicidal concentration (MFC) of 100 µg/mL (≈ 442 µM). Further, the minimal inhibitory concentration (MIC) against Pichia kudriavzevii was 100 µg/mL (≈ 442 µM); in the assay on Candida tropicalis, 100 µg/mL (≈ 442 µM); against Candida albicans [6], 50 µg/mL (≈ 221 µM); in the assay with Nakaseomyces glabratus, 50 µg/mL (≈ 221 µM); in the assay with Epidermophyton floccosum it was 12.5 µg/mL (≈ 55.2 µM); in the assay on Trichophyton rubrum it was 3.13 µg/mL (≈ 13.8 µM). For the same compound, the minimal inhibitory concentration (MIC) worked out at 12.5 µg/mL (≈ 55.2 µM) in assay [7]; 12.5 µg/mL (≈ 55.2 µM) with Microsporum canis; 12.5 µg/mL (≈ 55.2 µM) in the assay with Nannizzia gypsea; 50 µg/mL (≈ 221 µM) against Aspergillus flavus; 25 µg/mL (≈ 110 µM) in the assay on Aspergillus fumigatus [1]; 50 µg/mL (≈ 221 µM) with Aspergillus niger. Further, the MIC in the assay with Candida albicans [11] worked out at 50 µg/mL (≈ 221 µM). In addition, the result with Candida albicans [8], in the assay with Candida albicans [9], in the assay with Candida albicans [10] and with Aspergillus fumigatus [3] was Active. Further, the Activity in the assay on Candida albicans [2] was 60%; with Candida albicans [4] it was 40%; in the assay with Aspergillus fumigatus [5], 40%.
